In article PMC8550878 (Journal of medicinal chemistry, 2021):
Non-standard residues stand in square brackets, D forms with d. Residues, ends and D or L forms follow the SMILES beside them. No end group written: not given here. *: point of attachment. Benzoyl(2-OMe,5-SO2F) = COc1ccc(S(=O)(=O)F)cc1C(=O)*; Biotin = O=C1N[C@H]2[C@H](CS[C@H]2CCCCC(=O)*)N1; X1 = Cc1ccc(S(=O)(=O)F)cc1C(=O)*; hSer = N[C@@H](CCO)C(=O)O; Nle = CCCC[C@H](N)C(=O)O; Abu = CC[C@H](N)C(=O)O; Dap = NC[C@H](N)C(=O)O; Ahx = NCCCCCC(=O)O

Assays:
[1] = tested on: Mcl-1 in A549 cell lysates; assay: Covalent adduct in spiked A549 cell lysates by immunoblotting; format: binding, human; conditions: A549 cell lysates spiked with 100 μM compound for 1 h at 37 °C, western blot
In short: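 A549 cells grown in Ham's F-12 with GlutaMAX, 10% FBS, PenStrep and 0.5 μg/mL puromycin. Harvested cells were lysed for 20 min on ice in Tris pH 7.4 buffer with Triton X-100, deoxycholate, SDS, IGEPAL, EDTA, protease and phosphatase inhibitors. Cleared, protein-quantified supernatant was incubated with DMSO or 100 μM test compound for 1 h at 37 °C. Then SDS-PAGE, PVDF transfer, milk block, anti-Mcl-1 and β-tubulin overnight at 4 °C, HRP secondary, ECL.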

Mcl-1 in A549 cells = assay: Mcl-1 protein levels in A549 cells by immunoblotting; format: cell-based, human; conditions: 50 or 100 μM compound, 2 h, western blot relative to β-tubulin
In short: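 A549 cells grown in Ham's F-12 with GlutaMAX, 10% FBS, 1% PenStrep and 0.5 μg/mL puromycin. Cells were exposed to DMSO or test compound (50 or 100 μM) for 2 h, with or without 30 min pre-treatment with 1 μM carfilzomib. Lysates were run on SDS-PAGE, transferred to PVDF, blocked in 5% milk/TBS-T, probed overnight at 4 °C for Mcl-1 and β-tubulin, then HRP secondary and ECL detection.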

hMcl-1 [2] = target: T1, hMcl-1 (Homo sapiens, UniProt Q07820); assay: Mass spectrometry of covalent adduct; format: binding; conditions: protein alone 18,763 Da (Figure S1)
hMcl-1 construct = assay: In vitro denaturation thermal shift; format: binding, human; conditions: hMcl-1 construct used for biochemical and crystallization studies (Figure S4)
hMcl-1 [3] = target: T1, hMcl-1; assay: DELFIA displacement assay, hMcl-1; format: binding
Solubility = format: physicochemical; conditions: qualitative, relative to peptides 10 and 11
hBfl-1 = target: T2, hBfl-1 (Homo sapiens, UniProt Q16548); assay: DELFIA displacement assay, hBfl-1; format: binding
T2 sequence (Q16548 1-149): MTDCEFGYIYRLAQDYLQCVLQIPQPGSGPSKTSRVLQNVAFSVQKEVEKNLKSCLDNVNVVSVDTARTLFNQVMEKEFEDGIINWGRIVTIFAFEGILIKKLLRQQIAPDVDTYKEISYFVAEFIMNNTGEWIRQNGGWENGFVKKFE

[4] = target: T3, hMcl-1 (residues 172–323) with N-terminal His tag (human, UniProt Q07820 172-323); assay: DELFIA displacement assay
[5] = target: T3, hMcl-1 (residues 172–323) with …; assay: DELFIA displacement assay; remark: listed apart in the source
[6] = target: T4, hBfl-1 (residues 1–149) with N-terminal His tag (human, UniProt Q16548 1-149); assay: DELFIA displacement assay
T4 sequence (looked up): T2 sequence (Q16548 1-149)

T1 sequence (Q07820 172-323): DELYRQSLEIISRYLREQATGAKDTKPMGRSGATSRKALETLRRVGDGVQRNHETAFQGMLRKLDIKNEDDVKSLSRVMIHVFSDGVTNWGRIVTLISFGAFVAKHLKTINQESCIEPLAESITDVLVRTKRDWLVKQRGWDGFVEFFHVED
T3 sequence (Q07820 172-323): as above

Molecule: CC[C@H](C)[C@H](NC(=O)[C@H](CCCNC(=N)N)NC(=O)[C@H](CCCNC(=N)N)NC(=O)[C@H](CC(C)C)NC(=O)[C@H](CCC(N)=O)NC(=O)[C@H](CCC(=O)O)NC(=O)[C@H](C)NC(=O)[C@@H](NC(=O)[C@H](CNC(=O)c1cc(S(=O)(=O)F)ccc1OC)NC(C)=O)[C@@H](C)CC)C(=O)NCC(=O)N[C@@H](CC(=O)O)C(=O)N[C@@H](CCCNC(=N)N)C(=O)N[C@@H](Cc1ccccc1)C(N)=O [Compound 16] (Ac-[Dap](Benzoyl(2-OMe,5-SO2F))IAEQLRRIGDRF-NH2)
- covalent adduct with Mcl-1 by band shift in cell lysates [1]: Covalent adduct was detected
- Mcl-1 protein levels (Mcl-1 in A549 cells): decrease in Mcl-1 protein levels

Molecule: CC[C@H](C)[C@H](NC(=O)[C@H](CCCNC(=N)N)NC(=O)[C@H](CCCNC(=N)N)NC(=O)[C@H](CC(C)C)NC(=O)[C@H](CCC(N)=O)NC(=O)[C@H](CCC(=O)O)NC(=O)[C@H](C)NC(=O)[C@@H](NC(=O)[C@H](CNC(=O)c1cc(S(=O)(=O)F)ccc1C)NC(C)=O)[C@@H](C)CC)C(=O)NCC(=O)N[C@@H](CC(=O)O)C(=O)N[C@@H](CCCNC(=N)N)C(=O)N[C@@H](Cc1ccccc1)C(N)=O [Compound 15] (Ac-[Dap](X1)IAEQLRRIGDRF-NH2)
- MW of hMcl-1 after incubation with compound (hMcl-1 [2]): 20,544 Da
- denaturation thermal shift (hMcl-1 construct): 23 °C

Molecule: AIAQLLRRIGDAF-NH2 [Compound 8]
- IC50 (hMcl-1 [3]): ~1.8 µM

Molecule: AIAQVLRRIGDAF-NH2 [Compound 7]
- IC50 (hMcl-1 [3]): ~1.8 µM

Molecule: Ac-AIAEQLRRIGDRF-NH2 [Compound 12]
- solubility (Solubility): increased solubility
- IC50 (hBfl-1): > 10 µM

B1: peptide 9 (peptide)
chain: H-AIAQ[hSer]LRRIGDAF-NH2
SMILES: CC[C@H](C)[C@H](NC(=O)[C@H](C)N)C(=O)N[C@@H](C)C(=O)N[C@@H](CCC(N)=O)C(=O)N[C@@H](CCO)C(=O)N[C@@H](CC(C)C)C(=O)N[C@@H](CCCNC(=N)N)C(=O)N[C@@H](CCCNC(=N)N)C(=O)N[C@H](C(=O)NCC(=O)N[C@@H](CC(=O)O)C(=O)N[C@@H](C)C(=O)N[C@@H](Cc1ccccc1)C(N)=O)[C@@H](C)CC
- IC50 [4]: ~3 µM

Molecule: H-AIAQALRRIGDAY-NH2 [peptide 2]
- IC50 [4]: > 3.6 µM

Molecule: H-AIAQALRRIGDAR-NH2 [peptide 3]
- IC50 [4]: > 10 µM

Molecule: H-AIAQALRRIGDAL-NH2 [peptide 4]
- IC50 [4]: 1.2 µM

Molecule: Ac-AIAEALRRIGDAF-NH2 [peptide 10]
- IC50 [4]: 0.261 µM

Molecule: H-AIAEQLRRIGDAF-NH2 [peptide 11]
- IC50 [4]: 0.313 µM

Molecule: Ac-AIAEQLRRIGDRF-NH2 [peptide 12]
- IC50 [4]: 0.57 µM

B2: biotinylated-BH3 peptide (biotin-AHA-EDIIRNIARHLAQVGDSMDR-NH2) (peptide)
peptide: {Biotin-Ahx}-EDIIRNIARHLAQVGDSMDR-NH2
SMILES: CC[C@H](C)[C@H](NC(=O)[C@H](CC(N)=O)NC(=O)[C@H](CCCNC(=N)N)NC(=O)[C@@H](NC(=O)[C@@H](NC(=O)[C@H](CC(=O)O)NC(=O)[C@H](CCC(=O)O)NC(=O)CCCCCNC(=O)CCCC[C@@H]1SC[C@@H]2NC(=O)N[C@@H]21)[C@@H](C)CC)[C@@H](C)CC)C(=O)N[C@@H](C)C(=O)N[C@@H](CCCNC(=N)N)C(=O)N[C@@H](Cc1c[nH]cn1)C(=O)N[C@@H](CC(C)C)C(=O)N[C@@H](C)C(=O)N[C@@H](CCC(N)=O)C(=O)N[C@H](C(=O)NCC(=O)N[C@@H](CC(=O)O)C(=O)N[C@@H](CO)C(=O)N[C@@H](CCSC)C(=O)N[C@@H](CC(=O)O)C(=O)N[C@@H](CCCNC(=N)N)C(N)=O)C(C)C
- binding result [5]: binds
- binding result [6]: binds

B3: peptide 5 (peptide)
chain: H-AIAQALRRIGDA[Nle]-NH2
SMILES: CCCC[C@H](NC(=O)[C@H](C)NC(=O)[C@H](CC(=O)O)NC(=O)CNC(=O)[C@@H](NC(=O)[C@H](CCCNC(=N)N)NC(=O)[C@H](CCCNC(=N)N)NC(=O)[C@H](CC(C)C)NC(=O)[C@H](C)NC(=O)[C@H](CCC(N)=O)NC(=O)[C@H](C)NC(=O)[C@@H](NC(=O)[C@H](C)N)[C@@H](C)CC)[C@@H](C)CC)C(N)=O
- IC50 [4]: ~1.6 µM

B4: peptide 6 (peptide)
chain: H-AIAQ[Abu]LRRIGDAF-NH2
SMILES: CC[C@H](NC(=O)[C@H](CCC(N)=O)NC(=O)[C@H](C)NC(=O)[C@@H](NC(=O)[C@H](C)N)[C@@H](C)CC)C(=O)N[C@@H](CC(C)C)C(=O)N[C@@H](CCCNC(=N)N)C(=O)N[C@@H](CCCNC(=N)N)C(=O)N[C@H](C(=O)NCC(=O)N[C@@H](CC(=O)O)C(=O)N[C@@H](C)C(=O)N[C@@H](Cc1ccccc1)C(N)=O)[C@@H](C)CC
- IC50 [4]: ~1.3 µM
